From ChEMBL document CHEMBL1154321, “Benzoxazole piperidines as selective and potent somatostatin receptor subtype 5 antagonists” (Bioorg Med Chem Lett, 2009) come the findings set out here.

Data set [1] deals with Somatostatin receptor type 3 (Homo sapiens, UniProt P32745). In words: Displacement of SST14 from human recombinant SST3 receptor. In short, it runs like this: (§1)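 Membranes prepared by sonication from cells expressing the SST receptor subtype, incubated with radiolabeled 11-Tyr SST-14 tracer and test compound at varying concentrations; non-labeled SST-14 defined non-specific binding. Incubation stopped by glass-fiber filtration, bound radioactivity counted; IC50 for half-maximal binding inhibition estimated and Ki derived.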

The target of data set [2] is Somatostatin receptor type 4 (Homo sapiens, UniProt P31391). Description: Displacement of SST14 from human recombinant SST4 receptor. Summed up:
as §1

The target of data set [3] is Somatostatin receptor type 2 (Homo sapiens, UniProt P30874). In words: Displacement of SST14 from human recombinant SST2 receptor. Summed up:
as §1

The target of data set [4] is Somatostatin receptor type 5 (Homo sapiens, UniProt P35346). In words: Displacement of SST14 from human recombinant SST5 receptor expressed in CHO cells by radioligand binding assay. Type of data set: cell-based. In short, it runs like this:
as §1

The next data set is filed under the species Homo sapiens. In words: Selectivity ratio of Ki for human histamine H1 receptor to Ki for human SST5 receptor.
Data set [5] is described as follows: Solubility in phosphate buffer at pH 6.5 by lyophilization solubility assay. Type of data set: physicochemical. In short, it runs like this:
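Lyophilized DMSO stock solutions redissolved in 50 mM phosphate buffer, pH 6.5; solubility read spectrophotometrically.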

A short description of data set [6]: Octanol-TAPSO partition coefficient, log D at pH 7.4 by spectrophotometry. Type of data set: physicochemical. The following applies: octanol/TAPSO buffer. In short, it runs like this: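 Spectrophotometric log D in 1-octanol/50 mM TAPSO buffer, pH 7.4, containing 5% (v/v) DMSO.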
In another data set the target is Histamine H1 receptor (Homo sapiens, UniProt P35367). In words: Binding affinity to human histamine H1 receptor.
Data set [7] in a line: sPermeability by PAMPA. Type of data set: ADME. Conditions: read-out: permeability. Summed up: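 Parallel artificial membrane permeation; Pe categorized as low (<0.1), medium (0.1–1.0) or high (>1.0).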
Data set [8] can be described thus: Dissociation constant, pKa by spectrophotometry. It is filed as physicochemical.

≈ marks a conversion by molar mass, not a printed value. Where only a bound is given, the exact number is not on record here.

Somatostatin receptor type 2, sequence (P30874 whole entry): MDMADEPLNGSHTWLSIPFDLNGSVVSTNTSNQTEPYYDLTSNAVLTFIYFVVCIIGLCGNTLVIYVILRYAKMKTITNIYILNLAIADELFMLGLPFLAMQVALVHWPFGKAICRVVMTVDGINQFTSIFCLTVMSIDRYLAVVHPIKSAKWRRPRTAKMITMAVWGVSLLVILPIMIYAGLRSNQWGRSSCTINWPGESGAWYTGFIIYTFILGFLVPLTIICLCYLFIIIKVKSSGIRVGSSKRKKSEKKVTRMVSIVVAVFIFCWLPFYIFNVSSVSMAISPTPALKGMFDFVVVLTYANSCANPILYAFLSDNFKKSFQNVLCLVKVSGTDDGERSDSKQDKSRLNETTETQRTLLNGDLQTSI
Somatostatin receptor type 5, sequence (P35346 whole entry): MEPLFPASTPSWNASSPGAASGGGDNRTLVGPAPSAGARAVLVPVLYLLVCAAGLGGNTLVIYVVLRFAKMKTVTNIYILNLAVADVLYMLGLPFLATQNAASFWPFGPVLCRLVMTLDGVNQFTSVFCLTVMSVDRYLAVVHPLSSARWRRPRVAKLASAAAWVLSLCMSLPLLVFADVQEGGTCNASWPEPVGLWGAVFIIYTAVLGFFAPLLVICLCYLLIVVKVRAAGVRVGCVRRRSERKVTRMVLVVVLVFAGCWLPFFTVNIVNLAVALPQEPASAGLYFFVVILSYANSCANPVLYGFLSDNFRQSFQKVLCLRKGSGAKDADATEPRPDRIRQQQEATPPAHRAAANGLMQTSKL
Somatostatin receptor type 4, sequence (P31391 whole entry): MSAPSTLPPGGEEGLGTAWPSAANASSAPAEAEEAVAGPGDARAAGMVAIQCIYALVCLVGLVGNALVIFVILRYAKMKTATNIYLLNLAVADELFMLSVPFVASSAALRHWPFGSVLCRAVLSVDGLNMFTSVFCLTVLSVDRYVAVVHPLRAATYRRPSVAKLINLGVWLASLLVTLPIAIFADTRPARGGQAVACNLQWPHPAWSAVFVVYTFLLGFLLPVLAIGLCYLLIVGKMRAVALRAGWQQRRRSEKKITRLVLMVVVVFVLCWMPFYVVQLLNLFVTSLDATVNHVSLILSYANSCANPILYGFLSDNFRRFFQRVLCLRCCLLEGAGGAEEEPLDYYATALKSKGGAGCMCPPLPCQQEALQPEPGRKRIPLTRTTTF
Somatostatin receptor type 3, sequence (P32745 whole entry): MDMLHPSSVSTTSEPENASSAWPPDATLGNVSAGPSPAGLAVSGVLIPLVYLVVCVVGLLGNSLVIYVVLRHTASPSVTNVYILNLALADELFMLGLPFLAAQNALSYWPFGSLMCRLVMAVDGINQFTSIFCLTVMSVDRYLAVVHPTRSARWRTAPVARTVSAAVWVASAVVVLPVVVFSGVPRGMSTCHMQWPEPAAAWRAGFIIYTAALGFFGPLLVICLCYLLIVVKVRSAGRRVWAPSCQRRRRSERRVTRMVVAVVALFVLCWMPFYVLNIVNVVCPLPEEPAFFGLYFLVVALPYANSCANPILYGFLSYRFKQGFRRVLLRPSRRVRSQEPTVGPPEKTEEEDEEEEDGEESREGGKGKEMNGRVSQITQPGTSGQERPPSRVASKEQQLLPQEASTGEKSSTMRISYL
Histamine H1 receptor, sequence (P35367 whole entry): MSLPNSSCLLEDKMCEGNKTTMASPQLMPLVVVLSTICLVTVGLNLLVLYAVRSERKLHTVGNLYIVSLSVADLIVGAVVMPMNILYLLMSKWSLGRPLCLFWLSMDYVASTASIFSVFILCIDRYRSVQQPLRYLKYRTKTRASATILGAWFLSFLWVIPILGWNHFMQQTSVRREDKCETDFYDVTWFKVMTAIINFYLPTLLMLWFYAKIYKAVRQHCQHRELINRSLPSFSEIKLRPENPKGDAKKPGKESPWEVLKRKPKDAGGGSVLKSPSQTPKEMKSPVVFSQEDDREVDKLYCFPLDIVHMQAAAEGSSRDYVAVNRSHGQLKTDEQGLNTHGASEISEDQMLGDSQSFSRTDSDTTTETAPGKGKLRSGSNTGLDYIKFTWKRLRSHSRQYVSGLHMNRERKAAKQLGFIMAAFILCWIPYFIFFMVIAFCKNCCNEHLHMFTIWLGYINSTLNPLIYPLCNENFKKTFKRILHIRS

Regarding `CCOc1cc(CN2CCC(Nc3nc4ccccc4s3)CC2)ccc1OC`, the Ki in data set [1] was greater than 10 µM; in [2] it was greater than 10 µM; in data set [3], greater than 10 µM; in data set [4], 0.33 µM.
In the case of `CCOc1cc(CN2CCC(Nc3nc4cccnc4s3)CC2)ccc1OC`, the Ki in data set [1] is greater than 10 µM; in [2] it was greater than 10 µM; in data set [3], greater than 10 µM; in data set [4], 0.309 µM.
Consider `COc1ccc(CN2CCC(Nc3nc4ccccc4o3)CC2)cc1OC`, for which the Ki was greater than 10 µM in data set [1], greater than 10 µM in data set [2], greater than 10 µM in data set [3] and 0.472 µM in data set [4].
In the case of `COc1ccc(CN2CCC(Nc3nc4ccccc4o3)CC2)cc1OCC(C)C`, the inhibitory constant (Ki) in [1], in data set [2] and in data set [3] was greater than 10 µM throughout.
Consider `CCOc1cc(CN2CCC(Nc3nc4ccccc4o3)CC2)ccc1O`, for which the Ki in [1], in data set [2] and in data set [3] was greater than 10 µM in each case.
As for `CCOc1cc(CN2CCC(Nc3nc4ccccc4o3)CC2)cnc1OC`, the Ki in data set [1] was greater than 10 µM; in data set [2] it was greater than 10 µM; in data set [3], greater than 10 µM; in data set [4], greater than 1 µM.
For `CCOc1cc(CN2CCC(Nc3nc4cc(Cl)ccc4o3)CC2)ccc1OC`, the inhibition constant Ki in data set [1] is greater than 10 µM; in data set [2] it was greater than 10 µM; in data set [3], greater than 10 µM; in data set [4] it was 0.194 µM.
`COc1ccc(CN2CCC(Nc3nc4ccccc4o3)CC2)cc1OC1CCCC1`: the inhibition constant (Ki) in [1], in data set [2] and in data set [3] was greater than 10 µM throughout.
For the compound `CCOc1cc(N2CCN(C(=O)Nc3nc4ccccc4s3)CC2)ccc1OC`, the Ki in data set [1] is greater than 10 µM; in data set [2] it was greater than 10 µM; in [3], greater than 10 µM; in data set [4], greater than 1 µM.
As to `CCOc1cc(NC2CCN(c3nc4ccccc4s3)CC2)ccc1OC`, the Ki in data set [1] is greater than 10 µM; in data set [2] it was greater than 10 µM; in [3], greater than 10 µM; in data set [4] it was greater than 1 µM.
With `CCCOc1cc(CN2CCC(Nc3nc4ccccc4o3)CC2)ccc1OC`, the Ki in data set [1], in data set [2] and in [3] was greater than 10 µM in each case.
Regarding `CCOc1cc(CN2CCC(Nc3nc4ncccc4o3)CC2)ccc1OC`, the Ki in data set [1] was greater than 10 µM; in [2], greater than 10 µM; in data set [3] it was greater than 10 µM; in data set [4], greater than 1 µM.
For `CCOC(=O)c1c(OCC)cc(CN2CCC(Nc3nc4ccccc4o3)CC2)cc1OCC`, the inhibition constant Ki in data set [1] was greater than 10 µM; in data set [2], greater than 10 µM; in data set [3], greater than 10 µM; in data set [4] it was 0.156 µM.
`CCOc1cc(CN2CCC(Nc3nc4cc(S(=O)(=O)N(C)C)ccc4o3)CC2)cc(OCC)c1-n1cccc1`: the Ki in data set [1] was greater than 10 µM; in [2], greater than 10 µM; in data set [3] it was greater than 10 µM; in data set [4] it was 0.052 µM; at Histamine H1 receptor, 5 µM. Besides, the Ratio Ki in the data set listed under Homo sapiens worked out at 96. Moreover, in data set [5], the solubility came out at 22 µg/mL (≈ 38.8 µM). In data set [6], this compound returned a logD of 2.89. For the same compound, in [7], the Papp worked out at 1.31 ×10⁻⁶ cm/s.
As for `CCOc1cc(NCc2cccc(Nc3nc4ccccc4s3)c2)ccc1OC`, the Ki was greater than 10 µM in [1], greater than 10 µM in [2], greater than 10 µM in data set [3] and greater than 1 µM in data set [4].
As to `CCOc1cc(NC2CCC(Nc3nc4ccccc4s3)CC2)ccc1OC` (stereo not drawn), the Ki was greater than 10 µM in [1], greater than 10 µM in data set [2], greater than 10 µM in data set [3] and greater than 1 µM in data set [4].
Regarding `CCOc1cc(CN2CCC(Nc3nc4ccccc4o3)CC2)cc(OCC)c1F`, the inhibition constant (Ki) in [1] was greater than 10 µM; in data set [2] it was greater than 10 µM; in [3] it was greater than 10 µM; in [4], 0.178 µM.
`CCOc1cc(CN2CCC(Nc3nc4cc(Cl)c(S(N)(=O)=O)cc4o3)CC2)cc(OCC)c1F`: the inhibitory constant (Ki) in [1] is greater than 10 µM; in data set [2], greater than 10 µM; in data set [3], greater than 10 µM; in [4], 0.252 µM. For the same compound, the pKa in data set [8] is 7.61. Besides, the concentration in solution in [5] (solubility) was 32 µg/mL (≈ 60.7 µM). The compound further registered a logD in data set [6] of 2.78. Besides, in [7], the Papp was found to be 2.45 ×10⁻⁶ cm/s.
Take `CCOc1cc(CN2CCC(Nc3nc4ccccc4o3)CC2)ccc1OC1CC1`: the Ki in [1] is greater than 10 µM; in [2], greater than 10 µM; in data set [3], greater than 10 µM; in data set [4] it was 0.537 µM.
Take `CCOc1cc(CN2CCC(Nc3nc4ccccc4o3)CC2)c(F)c(OCC)c1`: the Ki was greater than 10 µM in [1], greater than 10 µM in data set [2], greater than 10 µM in data set [3] and greater than 1 µM in data set [4].
Regarding `COc1ccc(CN2CCC(Nc3nc4ccccc4o3)CC2)cc1OCCF`, the Ki in data set [1] is greater than 10 µM; in data set [2], greater than 10 µM; in data set [3] it was greater than 10 µM; in [4], 0.487 µM.
As for `CCOc1cc(CN2CCC(Nc3nc4ccccc4o3)CC2)ccc1F`, the inhibition constant Ki in data set [1] was greater than 10 µM; in data set [2], greater than 10 µM; in data set [3], greater than 10 µM; on Histamine H1 receptor, 0.826 µM. Besides, in the data set listed under Homo sapiens, the Ratio Ki stood at 4.3. The compound also registered a pKa in [8] of 7.79. Besides, the solubility in data set [5] was greater than 452 µg/mL. In data set [6], this compound yielded a logD of 3.63. The Papp in data set [7] was 4.33 ×10⁻⁶ cm/s.
Consider `CCOc1cc(CN2CCC(Nc3nc4ccccc4o3)CC2)ccc1OC(C)C`, for which the inhibition constant Ki is greater than 10 µM in data set [1], greater than 10 µM in data set [2], greater than 10 µM in [3] and greater than 1 µM in data set [4].
As to `CCOc1cc(CN2CCC(C(=O)Nc3nc4ccccc4s3)CC2)ccc1OC`, the inhibition constant (Ki) in data set [1] is greater than 10 µM; in data set [2] it was greater than 10 µM; in [3] it was greater than 10 µM; in data set [4] it was greater than 1 µM.
`CCOc1cc(CN2CCC(Nc3nc4ccccc4o3)CC2)ccc1C(F)(F)F`: the inhibitory constant (Ki) in [1] is greater than 10 µM; in data set [2], greater than 10 µM; in data set [3] it was greater than 10 µM; in data set [4], 0.524 µM.
For `CCOc1cc(CN2CCC(Nc3nc4cc(S(=O)(=O)N(C)C)ccc4o3)CC2)ccc1OC`, the Ki was greater than 10 µM in [1], greater than 10 µM in data set [2], greater than 10 µM in data set [3] and 0.226 µM in [4].
With `CCOc1cc(CN2CCC(Nc3nc4ccccc4o3)CC2)c(F)cc1OCCO`, the inhibition constant Ki in data set [1] was greater than 10 µM; in data set [2], greater than 10 µM; in data set [3] it was greater than 10 µM; in data set [4] it was greater than 1 µM.
Turning to `CCOc1cc(CN2CCC(Nc3nc4ccccc4o3)CC2)ccc1C`, the inhibition constant Ki in data set [1], in data set [2] and in data set [3] was greater than 10 µM each time.
As for `CCOc1cc(CN2CCC(Nc3nc4ccncc4o3)CC2)ccc1OC`, the Ki is greater than 10 µM in [1], greater than 10 µM in data set [2], greater than 10 µM in data set [3] and 0.72 µM in data set [4].
Regarding `CCOc1cc(CN2CCC(Nc3nc4ccc(Cl)cc4s3)CC2)ccc1OC`, the Ki was greater than 10 µM in data set [1], greater than 10 µM in [2], greater than 10 µM in data set [3] and 0.361 µM in data set [4].
`CCNc1cc(CN2CCC(Nc3nc4ccccc4o3)CC2)ccc1OC`: the Ki is greater than 10 µM in [1], greater than 10 µM in [2], greater than 10 µM in [3] and 0.371 µM in [4].
Regarding `CCOc1cc(CN2CCC(Nc3nc4ccccc4o3)CC2)cc(OCC)c1N`, the Ki was greater than 10 µM in data set [1], greater than 10 µM in data set [2], greater than 10 µM in [3] and 0.033 µM in [4].
On to `CCOc1cc(CN2CCC(Nc3nc4ccccc4[nH]3)CC2)ccc1OC`, for which the Ki in data set [1] was greater than 10 µM; in data set [2], greater than 10 µM; in data set [3], greater than 10 µM; in data set [4], greater than 1 µM.
With `COc1ccc(CCN2CCC(Nc3nc4ccccc4n3Cc3ccc(F)cc3)CC2)cc1` [ASTEMIZOLE], the Ki in data set [1], in data set [2] and in data set [3] was greater than 10 µM throughout.
Take `CC(C)Oc1cc(CN2CCC(Nc3nc4ccccc4o3)CC2)cc(OC(C)C)c1`: the Ki is greater than 10 µM in data set [1], greater than 10 µM in data set [2], greater than 10 µM in [3] and 0.031 µM in data set [4].
In the case of `CCOc1cc(CN2CCC(Nc3nc4cccnc4o3)CC2)ccc1OC`, the inhibition constant Ki is greater than 10 µM in [1], greater than 10 µM in data set [2], greater than 10 µM in data set [3] and 0.633 µM in data set [4].
As to `CCOc1cc(CN2CCC(Nc3nc4cc([N+](=O)[O-])ccc4o3)CC2)ccc1OC`, the inhibition constant Ki was greater than 10 µM in data set [1], greater than 10 µM in [2], greater than 10 µM in [3] and 0.252 µM in data set [4].
`CCOc1cc(CN2CCC(Nc3nc4cc(NC(C)=O)ccc4o3)CC2)ccc1OC`: the Ki in data set [1] is greater than 10 µM; in data set [2] it was greater than 10 µM; in data set [3] it was greater than 10 µM; in data set [4] it was 0.357 µM.
Turning to `CCOc1cc(CN2CCC(Nc3nc4cc(OC(F)(F)F)ccc4o3)CC2)ccc1OC`, the Ki in data set [1] was greater than 10 µM; in data set [2], greater than 10 µM; in data set [3], greater than 10 µM; in data set [4] it was 0.354 µM.
Take `CCOc1cc(NC2CCC(NCc3nc4ccccc4s3)CC2)ccc1OC` (stereo not drawn): the Ki is greater than 10 µM in data set [1], greater than 10 µM in [2], greater than 10 µM in data set [3] and greater than 1 µM in [4].
